Test results published in ChEMBL document CHEMBL1156480, “Insensitivity to Abeta42-lowering nonsteroidal anti-inflammatory drugs and gamma-secretase inhibitors is common among aggressive presenilin-1 mutations” (J Biol Chem, 2007).

Columns and labels:
Assay type in all cases: cell-based
Design in all cases: scale not given: the % may be the effect or the level left
[1] = molecular target: Presenilin-1 (Homo sapiens) (UniProt P49768); assay: Reduction of wild type human PS1-induced amyloid beta42 level in CHO cells overexpressing human APP751 at 30 uM after 24 hrs by liquid phase electrochemiluminescence assay relative to control
[2] = tested on: Presenilin-1 (Homo sapiens), P49768 [S290C]; assay: Reduction of human PS1 S290C mutant-induced amyloid beta-42 level in CHO cells overexpressing human APP751 at 30 uM after 24 hrs by liquid phase electrochemiluminescence assay relative to control
CHO [3] = assay: Reduction of human PS1 delta exon9 mutant-induced amyloid beta-42 level in CHO cells overexpressing human APP751 at 30 uM after 24 hrs by liquid phase electrochemiluminescence assay relative to control
CHO [4] = assay: Reduction of human PS1 delta 291 to 319 deletion mutant-induced amyloid beta-42 level in CHO cells overexpressing human APP751 at 30 uM after 24 hrs by liquid phase electrochemiluminescence assay relative to control
[5] = tested on: Presenilin-1 (Homo sapiens), P49768 [M292D]; assay: Reduction of human PS1 M292D mutant-induced amyloid beta-42 level in CHO cells overexpressing human APP751 at 30 uM after 24 hrs by liquid phase electrochemiluminescence assay relative to control
[6] = tested on: Presenilin-1 (Homo sapiens), P49768 [M292D,M146L]; assay: Reduction of human PS1 M292D/M146L mutant-induced amyloid beta-42 level in CHO cells overexpressing human APP751 at 30 uM after 24 hrs by liquid phase electrochemiluminescence assay relative to control
[7] = molecular target: Presenilin-1 (Homo sapiens) (UniProt P49768); assay: Reduction of human wild type human PS1-induced amyloid beta-42 level in CHO cells overexpressing human APP751 at 60 uM after 24 hrs by liquid phase electrochemiluminescence assay relative to control
[8] = tested on: Presenilin-1 (Homo sapiens), P49768 [S290C]; assay: Reduction of human PS1 S290C mutant-induced amyloid beta-42 level in CHO cells overexpressing human APP751 at 60 uM after 24 hrs by liquid phase electrochemiluminescence assay relative to control
CHO [9] = assay: Reduction of human PS1 delta exon9 mutant-induced amyloid beta-42 level in CHO cells overexpressing human APP751 at 60 uM after 24 hrs by liquid phase electrochemiluminescence assay relative to control
CHO [10] = assay: Reduction of human PS1 delta 291 to 319 deletion mutant-induced amyloid beta-42 level in CHO cells overexpressing human APP751 at 60 uM after 24 hrs by liquid phase electrochemiluminescence assay relative to control
[11] = tested on: Presenilin-1 (Homo sapiens), P49768 [S290C,M292D]; assay: Reduction of human PS1 S290C/M292D mutant-induced amyloid beta-42 level in CHO cells overexpressing human APP751 at 30 uM after 24 hrs by liquid phase electrochemiluminescence assay relative to control
[12] = tested on: Presenilin-1 (Homo sapiens), P49768 [M292D]; assay: Reduction of human PS1 M292D mutant-induced amyloid beta42 level in CHO cells overexpressing human APP751 at 60 uM after 24 hrs by liquid phase electrochemiluminescence assay relative to control
[13] = tested on: Presenilin-1 (Homo sapiens), P49768 [M292D,M146L]; assay: Reduction of human PS1 M292D/M146L mutant-induced amyloid beta42 level in CHO cells overexpressing human APP751 at 60 uM after 24 hrs by liquid phase electrochemiluminescence assay relative to control
[14] = tested on: Presenilin-1 (Homo sapiens), P49768 [L166P]; assay: Reduction of human PS1 L166P mutant-induced amyloid beta42 level in CHO cells overexpressing human APP751 at 60 uM after 24 hrs by liquid phase electrochemiluminescence assay relative to control
[15] = tested on: Presenilin-1 (Homo sapiens), P49768 [P117L]; assay: Reduction of human PS1 P117L mutant-induced amyloid beta42 level in CHO cells overexpressing human APP751 at 60 uM after 24 hrs by liquid phase electrochemiluminescence assay relative to control
[16] = tested on: Presenilin-1 (Homo sapiens), P49768 [G384A]; assay: Reduction of human PS1 G384A mutant-induced amyloid beta42 level in CHO cells overexpressing human APP751 at 60 uM after 24 hrs by liquid phase electrochemiluminescence assay relative to control
[17] = tested on: Presenilin-1 (Homo sapiens), P49768 [L166P]; assay: Reduction of human PS1 L166P mutant-induced amyloid beta42 level in CHO cells overexpressing human APP751 at 30 uM after 24 hrs by liquid phase electrochemiluminescence assay relative to control
[18] = tested on: Presenilin-1 (Homo sapiens), P49768 [P117L]; assay: Reduction of human PS1 P117L mutant-induced amyloid beta42 level in CHO cells overexpressing human APP751 at 30 uM after 24 hrs by liquid phase electrochemiluminescence assay relative to control
[19] = tested on: Presenilin-1 (Homo sapiens), P49768 [G384A]; assay: Reduction of human PS1 G384A mutant-induced amyloid beta42 level in CHO cells overexpressing human APP751 at 30 uM after 24 hrs by liquid phase electrochemiluminescence assay relative to control
[20] = molecular target: Presenilin-1 (Homo sapiens) (UniProt P49768); assay: Reduction of human wild type PS1-induced amyloid beta-40 level in CHO cells overexpressing human APP751 at 100 nM after 24 hrs by liquid phase electrochemiluminescence assay relative to control
CHO [21] = assay: Reduction of human PS1 delta exon9 mutant-induced amyloid beta-40 level in CHO cells overexpressing human APP751 at 100 nM after 24 hrs by liquid phase electrochemiluminescence assay relative to control
How it was run: (§1)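 APP751 CHO cells stably expressing PS1-ΔExon9, PS1-L166P or PS1-WT, cultured in parallel in serum-containing medium. Treated 24 h with increasing γ-secretase inhibitor concentrations or DMSO. Conditioned-media Abeta40/Abeta42 quantified by LPECL against synthetic peptide standards (16–2000 pg/ml). Duplicates normalized to DMSO. n = 3, one-way ANOVA with Dunnett's test versus PS1-WT.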

[22] = tested on: Presenilin-1 (Homo sapiens), P49768 [L166P]; assay: Reduction of human PS1 L166P mutant-induced amyloid beta-40 level in CHO cells overexpressing human APP751 at 100 nM after 24 hrs by liquid phase electrochemiluminescence assay relative to control; how it was run: as §1
[23] = molecular target: Presenilin-1 (Homo sapiens) (UniProt P49768); assay: Reduction of human wild type PS1-induced amyloid beta-42 level in CHO cells overexpressing human APP751 at 100 nM after 24 hrs by liquid phase electrochemiluminescence assay relative to control
CHO [24] = assay: Reduction of human PS1 delta exon9 mutant-induced amyloid beta-42 level in CHO cells overexpressing human APP751 at 100 nM after 24 hrs by liquid phase electrochemiluminescence assay relative to control; how it was run: as §1
[25] = tested on: Presenilin-1 (Homo sapiens), P49768 [L166P]; assay: Reduction of human PS1 L166P mutant-induced amyloid beta-42 level in CHO cells overexpressing human APP751 at 100 nM after 24 hrs by liquid phase electrochemiluminescence assay relative to control; how it was run: as §1
[26] = molecular target: Presenilin-1 (Homo sapiens) (UniProt P49768); assay: Reduction of human wild type PS1-induced amyloid beta-40 level in CHO cells overexpressing human APP751 at 25 nM after 24 hrs by liquid phase electrochemiluminescence assay relative to control
CHO [27] = assay: Reduction of human PS1 delta exon9 mutant-induced amyloid beta-40 level in CHO cells overexpressing human APP751 at 25 nM after 24 hrs by liquid phase electrochemiluminescence assay relative to control; how it was run: as §1
[28] = tested on: Presenilin-1 (Homo sapiens), P49768 [L166P]; assay: Reduction of human PS1 L166P mutant-induced amyloid beta-40 level in CHO cells overexpressing human APP751 at 25 nM after 24 hrs by liquid phase electrochemiluminescence assay relative to control; how it was run: as §1
[29] = molecular target: Presenilin-1 (Homo sapiens) (UniProt P49768); assay: Reduction of human wild type PS1-induced amyloid beta-40 level in CHO cells overexpressing human APP751 at 50 nM after 24 hrs by liquid phase electrochemiluminescence assay relative to control
CHO [30] = assay: Reduction of human PS1 delta exon9 mutant-induced amyloid beta40 level in CHO cells overexpressing human APP751 at 50 nM after 24 hrs by liquid phase electrochemiluminescence assay relative to control
[31] = tested on: Presenilin-1 (Homo sapiens), P49768 [L166P]; assay: Reduction of human PS1 L166P mutant-induced amyloid beta-40 level in CHO cells overexpressing human APP751 at 50 nM after 24 hrs by liquid phase electrochemiluminescence assay relative to control; how it was run: as §1
[32] = molecular target: Presenilin-1 (Homo sapiens) (UniProt P49768); assay: Reduction of human wild type PS1-induced amyloid beta-42 level in CHO cells overexpressing human APP751 at 25 nM after 24 hrs by liquid phase electrochemiluminescence assay relative to control
CHO [33] = assay: Reduction of human PS1 delta exon9 mutant-induced amyloid beta-42 level in CHO cells overexpressing human APP751 at 25 nM after 24 hrs by liquid phase electrochemiluminescence assay relative to control; how it was run: as §1
[34] = tested on: Presenilin-1 (Homo sapiens), P49768 [L166P]; assay: Reduction of human PS1 L166P mutant-induced amyloid beta42 level in CHO cells overexpressing human APP751 at 25 nM after 24 hrs by liquid phase electrochemiluminescence assay relative to control; how it was run: as §1
[35] = molecular target: Presenilin-1 (Homo sapiens) (UniProt P49768); assay: Reduction of human wild type PS1-induced amyloid beta-42 level in CHO cells overexpressing human APP751 at 50 nM after 24 hrs by liquid phase electrochemiluminescence assay relative to control
CHO [36] = assay: Reduction of human PS1 delta exon9 mutant-induced amyloid beta-42 level in CHO cells overexpressing human APP751 at 50 nM after 24 hrs by liquid phase electrochemiluminescence assay relative to control
[37] = tested on: Presenilin-1 (Homo sapiens), P49768 [L166P]; assay: Reduction of human PS1 L166P mutant-induced amyloid beta42 level in CHO cells overexpressing human APP751 at 50 nM after 24 hrs by liquid phase electrochemiluminescence assay relative to control; how it was run: as §1

Structure (SMILES): CSc1ccc(/C=C2/C(C)=C(CC(=O)O)c3cc(F)ccc32)cc1
- Activity [1]: 78.2%
- Activity [2]: 83.8%
- Activity (CHO [3]): 99.7%
- Activity (CHO [4]): 88.7%
- Activity [5]: 89.5%
- Activity [6]: 73.2%
- Activity [7]: 61.6%
- Activity [8]: 65.9%
- Activity (CHO [9]): 99.5%
- Activity (CHO [10]): 82.7%
- Activity [11]: 82.4%
- Activity [12]: 73.9%
- Activity [13]: 58.5%
- Activity [14]: 99.2%
- Activity [15]: 88.5%
- Activity [16]: 90.3%
- Activity [17]: 99.5%
- Activity [18]: 100%
- Activity [19]: 95.1%

Structure (SMILES): C[C@H](NC(=O)Cc1cc(F)cc(F)c1)C(=O)N[C@H](C(=O)OC(C)(C)C)c1ccccc1
- Activity [20]: 5.82%
- Activity (CHO [21]): 60.8%
- Activity [22]: 14.9%
- Activity [23]: 8.13%
- Activity (CHO [24]): 65.9%
- Activity [25]: 34.5%
- Activity [26]: 33.8%
- Activity (CHO [27]): 101%
- Activity [28]: 54.4%
- Activity [29]: 14.6%
- Activity (CHO [30]): 90.2%
- Activity [31]: 30.3%
- Activity [32]: 44%
- Activity (CHO [33]): 107%
- Activity [34]: 72.3%
- Activity [35]: 18.8%
- Activity (CHO [36]): 94.9%
- Activity [37]: 50.3%
